According to ChEMBL document CHEMBL4257580, “Tanshinone-IIA-Based Analogues of Imidazole Alkaloid Act as Potent Inhibitors To Block Breast Cancer Invasion and Metastasis in Vivo” (J Med Chem, 2018):
pIC50: −log10 of the molar value.

Key:
[1] = system: HepG2; experiment: Antiproliferative activity against human HepG2 cells after 72 hrs by MTT assay; assay type: functional, cell-based; conditions: HepG2, 72 h
How it was run: (§1)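 A549, HeLa, HepG2 and normal liver L02 cells kept in DMEM with 10% FBS at 37 °C under 5% CO2. Plated at 5×10^3 cells/well for 24 h, then treated with graded concentrations for 72 h. Viability measured by MTT reduction (5 h), formazan dissolved in DMSO and read at 570 nm. Three repeats.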

[2] = system: MDA-MB-231; experiment: Antiproliferative activity against human MDA-MB-231 cells after 72 hrs by MTT assay; assay type: functional, cell-based; conditions: MDA-MB-231, 72 h
How it was run: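 MDA-MB-231 cells grown in DMEM with 10% FBS and penicillin/streptomycin at 37 °C under 5% CO2. Seeded at 5×10^3 cells/well for 24 h, then exposed to compound across a concentration range for 72 h. MTT (5 mg/mL in PBS) added for 5 h, formazan dissolved in DMSO, absorbance read at 570 nm. Three repeats.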

[3] = system: A549; experiment: Antiproliferative activity against human A549 cells after 72 hrs by MTT assay; assay type: functional, cell-based; conditions: A549, 72 h; how it was run: as §1
[4] = system: L02; experiment: Antiproliferative activity against human L02 cells after 72 hrs by MTT assay; assay type: cell-based; conditions: L02, 72 h; how it was run: as §1
[5] = system: HeLa; experiment: Antiproliferative activity against human HeLa cells after 72 hrs by MTT assay; assay type: functional, cell-based; how it was run: as §1

pIC50 [1] | pIC50 [2] | pIC50 [3] | pIC50 [5] | SMILES | pIC50 [4]
4.43 | 4.59 | 4.74 | 4.28 | Cc1coc2c3ccc4c(c3c3[nH]c(-c5cccc(O)c5)nc3c12)CCCC4(C)C | 4.48
4.51 | 4.51 | 4.60 | 3.80 | Cc1coc2c3ccc4c(c3c3[nH]c(-c5ccc([N+](=O)[O-])cc5)nc3c12)CCCC4(C)C | < 3.52
4.60 | 4.35 | 4.31 | 4.19 | Cc1coc2c3ccc4c(c3c3[nH]c(-c5ccc(C(F)(F)F)cc5)nc3c12)CCCC4(C)C | 4.51
4.86 | 4.68 | 4.45 | 4.21 | COc1ccc(-c2nc3c([nH]2)c2c4c(ccc2c2occ(C)c32)C(C)(C)CCC4)cc1 | 4.08
4.36 | 4.28 | 4.50 | 4.16 | Cc1coc2c3ccc4c(c3c3[nH]c(-c5cccc(C(F)(F)F)c5)nc3c12)CCCC4(C)C | 4.26
4.18 | 3.94 | 4.27 | 3.71 | Cc1coc2c1C(=O)C(=O)c1c-2ccc2c1CCCC2(C)C [TANSHINONE IIA] | 4.11
4.58 | 4.69 | 5.31 | 4.07 | Cc1coc2c3ccc4c(c3c3[nH]c(-c5ccccc5O)nc3c12)CCCC4(C)C | 4.28
3.90 | 3.96 | 4.34 | < 3.52 | COc1ccccc1-c1nc2c([nH]1)c1c3c(ccc1c1occ(C)c21)C(C)(C)CCC3 | 4.06
4.47 | 4.31 | 4.20 | < 3.52 | Cc1coc2c3ccc4c(c3c3[nH]c(-c5cccc([N+](=O)[O-])c5)nc3c12)CCCC4(C)C | < 3.52
4.61 | 4.63 | 3.69 | 3.94 | Cc1coc2c3ccc4c(c3c3[nH]c(-c5ccccc5[N+](=O)[O-])nc3c12)CCCC4(C)C | < 3.52
5.37 | 5.07 | 5.47 | 5.06 | COc1cccc2c1C(=O)c1c(O)c3c(c(O)c1C2=O)C[C@@](O)(C(=O)CO)C[C@@H]3O[C@H]1C[C@H](N)[C@H](O)[C@H](C)O1 [DOXORUBICIN] | 5.44
4.42 | 4.62 | 4.59 | 4.21 | Cc1coc2c3ccc4c(c3c3[nH]c(-c5ccccc5C(F)(F)F)nc3c12)CCCC4(C)C | 4.03
4.55 | 4.28 | 4.40 | 4.17 | COc1cccc(-c2nc3c([nH]2)c2c4c(ccc2c2occ(C)c32)C(C)(C)CCC4)c1 | < 3.52
